For test [1], the target named is T1, Sterol O-acyltransferase 1 (Rattus norvegicus, UniProt O70536).
T1 sequence (O70536 whole entry): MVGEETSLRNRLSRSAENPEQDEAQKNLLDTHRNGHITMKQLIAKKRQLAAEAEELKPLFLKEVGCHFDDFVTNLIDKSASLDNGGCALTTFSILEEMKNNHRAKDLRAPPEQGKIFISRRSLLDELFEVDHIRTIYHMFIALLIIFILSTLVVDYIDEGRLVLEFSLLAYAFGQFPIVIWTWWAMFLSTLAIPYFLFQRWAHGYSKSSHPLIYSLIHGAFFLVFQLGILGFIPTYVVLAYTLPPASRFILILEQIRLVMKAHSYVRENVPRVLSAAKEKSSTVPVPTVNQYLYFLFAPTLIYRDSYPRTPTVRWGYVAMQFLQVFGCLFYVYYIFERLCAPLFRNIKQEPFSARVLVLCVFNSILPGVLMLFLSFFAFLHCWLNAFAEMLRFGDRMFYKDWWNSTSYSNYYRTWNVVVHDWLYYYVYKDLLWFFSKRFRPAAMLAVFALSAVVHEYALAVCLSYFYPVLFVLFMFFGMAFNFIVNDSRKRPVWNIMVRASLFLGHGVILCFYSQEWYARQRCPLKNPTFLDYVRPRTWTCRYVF
The test can be described thus: In vitro inhibition of Acyl coenzyme A:cholesterol acyltransferase in rat hepatic microsomes. Also on record: species or system Liver. The essentials:
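Rat hepatic microsomes were incubated with labelled oleoyl-CoA, and formation of labelled cholesterol oleate was measured (pmol/min/mg). Assays were run in duplicate with at least four inhibitor concentrations bracketing the IC50.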

Test [2] relates to Cricetinae gen. sp. The test is described as follows: Tested anti-hypercholesterolaemic value(AHV) is the ratio of observed reduction in serum cholesterol to difference between control and baseline levels x100 at 10 mg/kg/day dose. It counts as functional.
Test [3] is filed under the species Mesocricetus auratus. The test can be described thus: Evaluated for Syrian hamsters fed with a 0.8% cholesterol-supplemented chow diet for 7 days.
The species entered for test [4] is Mesocricetus auratus. The test can be described thus: Evaluated for Syrian hamsters fed with a 2.5% cholesterol-supplemented chow diet for 3 days.
For test [5], the species on record is Mesocricetus auratus. The test is described as follows: Evaluated for Syrian hamsters fed with 2.5% cholesterol-supplemented chow diet for 3 days.
The species named for test [6] is Mesocricetus auratus. The test can be described thus: Evaluated for Syrian hamsters fed with 0.8% cholesterol-supplemented chow diet for 7 days.

This passage reports IC50, AHV and Serum cholesterol results from ChEMBL document CHEMBL1127371, “Acyl CoA:cholesterol acyltransferase (ACAT) inhibitors: synthesis and structure-activity relationship studies of a new series of trisubstituted imidazoles” (J Med Chem, 1994).

Several values for one entry are separate records, joined by “and”; a condition that tells them apart may be missing. Equal entries are not always repeated.

As for `O=C(NCCCCCSc1nc(-c2ccccc2)c(-c2ccccc2)[nH]1)Nc1ccc(F)cc1F`, half-maximal inhibition in test [1] (IC50) was put at 400 nM.
Still for that read-out and setting: as for `CCCCCCCN(CCCCCSc1nc(-c2ccccc2)c(-c2ccccc2)[nH]1)C(=O)c1ccc(F)cc1F`, the figure is 60 nM.
Still for that read-out and setting: in the case of `CCCCCCCN(CCCCCSc1nc(-c2ccccc2)c(-c2ccccc2)[nH]1)C(=O)Nc1ccc(-c2ccccc2)cc1` it was 70 nM; in that of `CC(C)NC(=O)N(CCCCCSc1nc(-c2ccccc2)c(-c2ccccc2)[nH]1)c1ccccc1`, 80 nM.
In test [1], `CCCCCCCN(CCCCC[S+]([O-])c1nc(-c2ccccc2)c(-c2ccccc2)[nH]1)C(=O)Nc1ccc(F)cc1F` (stereo not drawn) gave an IC50 of 8 nM. For the same molecule, the AHV in test [2] was determined as 49%. In test [3], this molecule came in with a Serum cholesterol of 278 mg %.
In turn, `CCCCCCCN(CCCCCSc1nc(-c2ccccc2)c(-c2ccccc2)[nH]1)C(=O)Cc1ccc(F)cc1F` returned an IC50 in test [1] of 25 nM.
Still for that read-out and setting: in the case of `O=C(Nc1ccc(F)cc1F)N(CCCCCSc1nc(-c2ccccc2)c(-c2ccccc2)[nH]1)Cc1ccccc1` it was 200 nM.
In test [1], `CCCCCCCN(CCSc1nc(-c2ccccc2)c(-c2ccccc2)[nH]1)C(=O)Nc1ccc(F)cc1F` displayed an IC50 of 70 nM.
In turn, `CCCCCCCN(CCCCCSc1nc(-c2ccccc2)c(-c2ccccc2)[nH]1)C(=O)NCCC` registered an IC50 in test [1] of 10 nM. Besides, the AHV in test [2] worked out at 74%. In test [3], the Serum cholesterol stood at 199 mg %.
In test [1], `CC(C)c1cccc(C(C)C)c1NC(=O)NCCCCCSc1nc(-c2ccccc2)c(-c2ccccc2)[nH]1` showed an IC50 of 510 nM.
On the same count and under the same terms, in the case of `CCCN(CCCCCSc1nc(-c2ccccc2)c(-c2ccccc2)[nH]1)C(=O)Nc1ccc(F)cc1F` it was 30 nM; in that of `CCCCCCCN(CCCCCSc1nc(-c2ccccc2)c(-c2ccccc2)n1-c1ccccc1)C(=O)Nc1ccc(F)cc1F`, above 50000 nM; in that of `CCCCCCCN(CCCCCSc1nc(-c2ccccc2)c(-c2ccccc2)[nH]1)C(=O)c1ccccc1`, 50 nM.
Consider `CCCCCCCN(Cc1ccc(CSc2nc(-c3ccccc3)c(-c3ccccc3)[nH]2)cc1)C(=O)Nc1ccc(F)cc1F`, for which 200 nM corresponded to half-maximal inhibition in test [1] (IC50).
Same read-out and setting: in the case of `CCCCCCCN(CCCCCSc1nc(-c2ccccc2)c(-c2ccccc2)[nH]1)C(=O)OCCC` it was 34 nM; in that of `CCCCCCCCNC(=O)N(CCCCCSc1nc(-c2ccccc2)c(-c2ccccc2)[nH]1)c1c(F)cc(F)cc1F`, 20 nM.
The same measure, in the same setting: in the case of `O=C(Nc1ccc(F)cc1F)N(CCCCCSc1nc(-c2ccccc2)c(-c2ccccc2)[nH]1)CCc1ccccc1` it was 170 nM; in that of `CCCCCCCN(CCCCCSc1nc(-c2ccccc2)cn1-c1ccccc1)C(=O)Nc1ccc(F)cc1F`, 42000 nM.
On to `CCCCCCCN(CCCCCSc1nc(-c2ccccc2)c(-c2ccccc2)[nH]1)C(=O)CCC`, for which, in test [1], the IC50 was 30 nM. In test [2], the AHV came out at 43%. Also, the Serum cholesterol in test [3] is 245 mg %.
Consider `CCCCCCCN(CCCCCSc1nc(-c2ccccc2)c(-c2ccccc2)[nH]1)C(N)=Nc1ccccc1`, for which the IC50 in test [1] is 3160 nM.
On the same count and under the same terms, in the case of `CCCCCCCN(CCCCCSc1nc(-c2ccccc2)c(-c2ccccc2)n1C)C(=O)Nc1ccc(F)cc1F` it was 3600 nM; in that of `CCCCCCCN(CCCCCSc1nc(-c2ccccc2)c(-c2ccccc2)[nH]1)C(=O)C(C)C`, 100 nM; in that of `CCCCCCCN(CCCCCSc1nc(-c2ccccc2)c(-c2ccccc2)[nH]1)C(=O)NC1CCCCC1`, 10 nM.
Consider `CCCCCCCN(CCCCCSc1nc(-c2ccccc2)c(-c2ccccc2)[nH]1)C(=O)Nc1ccc([N+](=O)[O-])cc1`, for which the half-inhibitory concentration (IC50) in test [1] came out at 80 nM. In test [2], the AHV is listed as 38%. In addition, in test [3], the Serum cholesterol was 277 mg %.
`CCCCCCCN(CCCCCSc1nc(-c2ccccc2)c(-c2ccccc2)[nH]1)C(N)=O` came in with an IC50 in test [1] of 910 nM.
Still for that read-out and setting: as for `O=C(Nc1ccc(F)cc1F)N(CCCCCSc1nc(-c2ccccc2)c(-c2ccccc2)[nH]1)CCCc1ccccc1`, the figure is 30 nM; as for `CCCCCCCN(CCCCCSc1nc(-c2ccccc2)c(-c2ccccc2)[nH]1)C(=O)Nc1c(C(C)C)cccc1C(C)C`, 230 nM.
Same read-out and setting: in the case of `CCCCCCCCNC(=O)N(CCCCCSc1nc(-c2ccccc2)c(-c2ccccc2)[nH]1)c1ccc(F)cc1F` it was 40 nM; in that of `CCCCCCCN(CCCCCCc1nc(-c2ccccc2)c(-c2ccccc2)[nH]1)C(=O)Nc1ccc(F)cc1F`, 280 nM; in that of `CC(C)NC(=O)N(CCCCCSc1nc(-c2ccccc2)c(-c2ccccc2)[nH]1)c1ccc(F)cc1F`, 40 nM.
In test [1], `CCCCCCCN(CCCCCSc1nc(-c2ccccc2)c(-c2ccccc2)[nH]1)C(=O)NC(C)C` registered an IC50 of 20 nM.
In test [1], `CCCCCCCN(Cc1cccc(CSc2nc(-c3ccccc3)c(-c3ccccc3)[nH]2)c1)C(=O)Nc1ccc(F)cc1F` yielded a concentration for half-maximal inhibition (IC50) of 30 nM.
`CCCCCCCN(CCCCCSc1nc(-c2ccccc2)c(-c2ccccc2)[nH]1)C(=O)Cc1ccc(-c2ccccc2)cc1` came in with an IC50 in test [1] of 160 nM.
Molecule `CCCCCCCN(CCCCCCCCSc1nc(-c2ccccc2)c(-c2ccccc2)[nH]1)C(=O)Nc1ccc(F)cc1F` had a 50% inhibitory concentration (IC50) in test [1] of 8 nM. The molecule also gave a Serum cholesterol in test [4] of 271 mg %.
On to `CCCCCCCN(CCCCCSc1nc(-c2ccccc2)c(-c2ccccc2)[nH]1)C(=O)Nc1ccc(F)cc1F` [LECIMIBIDE], for which the AHV in test [2] was 59% and 61%. The figures for the Serum cholesterol in test [5] and in test [6] were 205 mg % and 253 mg %, respectively.
Regarding `CCCCCCCN(CCCCCSc1nc(-c2ccccc2)c(-c2ccccc2)[nH]1)C(=O)Nc1c(F)cc(F)cc1F`, inhibition in test [1] was half-maximal at 16 nM (IC50). In test [4], the Serum cholesterol turned out to be 218 mg %. Further, the AHV in test [2] is 51%.
In test [1], `CCCCCCCN(CC(C)(C)CCSc1nc(-c2ccccc2)c(-c2ccccc2)[nH]1)C(=O)Nc1ccc(F)cc1F` had an IC50 of 70 nM.
Still for that read-out and setting: as for `CCCCCCCCNC(=O)N(CCCCCSc1nc(-c2ccccc2)c(-c2ccccc2)[nH]1)Cc1ccccc1`, the figure is 150 nM.
The same measure, in the same setting: in the case of `CCCCCCCN(CCCCCSc1nc(-c2ccccc2)c(-c2ccccc2)[nH]1)C(=O)NC` it was 40 nM; in that of `O=C(Nc1ccc(F)cc1F)N(CCCCCSc1nc(-c2ccccc2)c(-c2ccccc2)[nH]1)CCCCc1ccccc1`, 50 nM; in that of `CCCCCCCN(CCCCCSc1nc(-c2ccccc2)c(-c2ccccc2)[nH]1)/C(S)=N\c1ccc(F)cc1F`, 58 nM.
For the molecule `CCCCCCCN(CCCCCS(=O)(=O)c1nc(-c2ccccc2)c(-c2ccccc2)[nH]1)C(=O)Nc1ccc(F)cc1F`, the IC50 in test [1] came out at 16 nM. Moreover, the AHV in test [2] is recorded as 30%. This molecule also had a Serum cholesterol in test [3] of 318 mg %.
On to `CCCCCCCN(CCCCCSc1nc(-c2ccccc2)c(-c2ccccc2)[nH]1)C(=O)CC1CCCCC1`, for which, in test [1], the IC50 was 30 nM.
As for `CCCCCCCN(CCCCCSc1ncc(-c2ccccc2)n1-c1ccccc1)C(=O)Nc1ccc(F)cc1F`, it took 7200 nM to reach half-maximal inhibition in test [1] (IC50).
Same read-out and setting: as for `CCCCCCCN(CCCCCSc1ncc[nH]1)C(=O)Nc1ccc(F)cc1F`, the figure is 2900 nM; as for `CCCCCCCN(CCCCCSc1nc(-c2ccccc2)c(-c2ccccc2)[nH]1)/C(S)=N\c1c(F)cc(F)cc1F`, 30 nM; as for `CCCCCCCN(CCCCCSc1nc(-c2ccccc2)c(-c2ccccc2)[nH]1)C(=O)OC1CCCCC1`, 50 nM.
The molecule `CCCCCCCCNC(=O)N(CCCCCSc1nc(-c2ccccc2)c(-c2ccccc2)[nH]1)c1ccccc1` had an IC50 in test [1] of 10 nM. The Serum cholesterol in test [4] amounted to 268 mg %.
Take `CCCCCCCN(CCCCCSc1nc(-c2ccccc2)c(-c2ccccc2)[nH]1)C(=O)Oc1ccccc1`: the IC50 in test [1] stood at 20 nM.
On the same count and under the same terms, in the case of `CCCCCCCN(Cc1ccccc1CSc1nc(-c2ccccc2)c(-c2ccccc2)[nH]1)C(=O)Nc1ccc(F)cc1F` it was 3600 nM.
The same measure, in the same setting: in the case of `CCCCCCCN(CCCCCSc1nc(-c2ccccc2)c(-c2ccccc2)[nH]1)C(=O)Nc1ccccc1` it was 23 nM; in that of `CCCCCCCN(CCCCCNc1nc(-c2ccccc2)c(-c2ccccc2)[nH]1)C(=O)Nc1ccc(F)cc1F`, 3500 nM.

A word on the IC50: it is the point on the concentration scale where inhibition reaches its midpoint.
